Results on three molecules are retold here after ChEMBL document CHEMBL1151946, “Doxazosin-related alpha1-adrenoceptor antagonists with prostate antitumor activity” (J Med Chem, 2009).

Experiment [1] deals with T1, Alpha-1A adrenergic receptor (Homo sapiens, UniProt P35348).
T1 sequence (P35348 whole entry): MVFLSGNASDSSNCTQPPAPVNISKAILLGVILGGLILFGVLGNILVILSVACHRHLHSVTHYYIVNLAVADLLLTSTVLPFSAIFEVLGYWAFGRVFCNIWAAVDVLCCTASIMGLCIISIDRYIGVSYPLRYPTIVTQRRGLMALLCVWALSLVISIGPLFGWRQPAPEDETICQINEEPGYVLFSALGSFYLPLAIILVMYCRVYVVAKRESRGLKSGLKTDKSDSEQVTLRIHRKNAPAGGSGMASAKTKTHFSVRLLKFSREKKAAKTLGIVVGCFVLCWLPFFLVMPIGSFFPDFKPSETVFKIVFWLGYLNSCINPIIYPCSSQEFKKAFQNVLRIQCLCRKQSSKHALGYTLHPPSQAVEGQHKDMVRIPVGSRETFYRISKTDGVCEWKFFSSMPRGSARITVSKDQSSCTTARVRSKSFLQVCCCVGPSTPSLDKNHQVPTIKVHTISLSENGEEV
The experiment can be described thus: Displacement of [3H]prazosin from human alpha1A adrenoceptor expressed in CHO cells. Type of experiment: cell-based. The gist of the method:
(§1)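 Radioligand competition binding used [3H]prazosin on membranes of CHO cells expressing human α1a, α1b or α1d adrenoceptor. IC50 values were converted to pKi by the Cheng-Prusoff equation. Data come from two to three experiments run in triplicate, agreeing within ±20%.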
For orientation: In a radioligand displacement assay an active substance lowers the binding of a labelled ligand.

The target in experiment [2] is T2, Alpha-1B adrenergic receptor (Homo sapiens, UniProt P35368).
T2 sequence (P35368 whole entry): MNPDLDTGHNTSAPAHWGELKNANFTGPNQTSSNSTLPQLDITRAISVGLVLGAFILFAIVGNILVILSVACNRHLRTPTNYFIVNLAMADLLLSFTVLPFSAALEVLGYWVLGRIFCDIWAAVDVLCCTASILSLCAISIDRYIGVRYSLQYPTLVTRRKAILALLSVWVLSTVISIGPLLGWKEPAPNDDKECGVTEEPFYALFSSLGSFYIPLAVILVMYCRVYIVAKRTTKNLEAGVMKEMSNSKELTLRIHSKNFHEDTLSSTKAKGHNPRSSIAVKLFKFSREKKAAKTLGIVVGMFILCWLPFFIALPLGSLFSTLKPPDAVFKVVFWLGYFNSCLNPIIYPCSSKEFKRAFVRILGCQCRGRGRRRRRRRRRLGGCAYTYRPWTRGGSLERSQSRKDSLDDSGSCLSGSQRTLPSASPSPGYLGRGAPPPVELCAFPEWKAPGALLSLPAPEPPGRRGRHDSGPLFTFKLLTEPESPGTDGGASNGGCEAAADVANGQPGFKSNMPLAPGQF
The experiment can be described thus: Displacement of [3H]prazosin from human Alpha-1B adrenoceptor expressed in CHO cells. Type of experiment: cell-based. In outline: as §1

Experiment [3] concerns the target T3, Alpha-1D adrenergic receptor (Homo sapiens, UniProt P25100).
T3 sequence (P25100 whole entry): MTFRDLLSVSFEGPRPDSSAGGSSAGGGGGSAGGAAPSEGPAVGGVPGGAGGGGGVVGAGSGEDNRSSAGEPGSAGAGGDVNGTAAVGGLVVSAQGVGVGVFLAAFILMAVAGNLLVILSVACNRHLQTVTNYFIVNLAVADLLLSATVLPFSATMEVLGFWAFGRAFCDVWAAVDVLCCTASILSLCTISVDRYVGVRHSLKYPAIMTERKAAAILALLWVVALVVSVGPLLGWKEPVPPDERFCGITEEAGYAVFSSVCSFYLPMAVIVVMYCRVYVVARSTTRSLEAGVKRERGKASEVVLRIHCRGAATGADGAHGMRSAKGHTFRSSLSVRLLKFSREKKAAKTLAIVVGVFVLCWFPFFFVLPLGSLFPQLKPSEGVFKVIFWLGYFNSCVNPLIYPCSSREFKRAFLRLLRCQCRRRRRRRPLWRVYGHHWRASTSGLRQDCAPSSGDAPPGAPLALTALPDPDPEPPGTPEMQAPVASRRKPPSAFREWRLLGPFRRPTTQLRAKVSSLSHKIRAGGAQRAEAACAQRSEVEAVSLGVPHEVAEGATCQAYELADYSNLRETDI
The experiment can be described thus: Displacement of [3H]prazosin from human Alpha-1D adrenoceptor expressed in CHO cells. Type of experiment: cell-based. In outline:
as §1

The target of experiment [4] is T4, Alpha-1A adrenergic receptor (Rattus norvegicus) (UniProt P43140).
T4 sequence (whole entry): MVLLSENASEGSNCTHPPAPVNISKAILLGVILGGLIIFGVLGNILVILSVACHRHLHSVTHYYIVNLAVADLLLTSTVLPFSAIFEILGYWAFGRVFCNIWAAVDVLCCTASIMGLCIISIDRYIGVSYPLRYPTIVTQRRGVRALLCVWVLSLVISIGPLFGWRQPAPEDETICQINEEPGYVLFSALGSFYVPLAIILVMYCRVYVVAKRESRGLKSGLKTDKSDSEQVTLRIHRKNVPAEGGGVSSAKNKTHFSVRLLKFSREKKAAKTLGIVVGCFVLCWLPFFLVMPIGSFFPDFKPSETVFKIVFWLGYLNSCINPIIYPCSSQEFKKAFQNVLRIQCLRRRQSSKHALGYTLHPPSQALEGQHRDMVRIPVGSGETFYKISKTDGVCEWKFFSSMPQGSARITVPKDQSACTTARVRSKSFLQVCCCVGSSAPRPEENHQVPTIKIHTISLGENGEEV
The experiment can be described thus: Antagonist activity at rat alpha1A adrenoceptor assessed as inhibition if norepinephrine-induced contraction of vas deference. Type of experiment: functional. In outline:
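Isolated rat tissue contraction assay. The α1A response used vas deferens with (-)-noradrenaline as agonist, α1D used thoracic aorta with (-)-noradrenaline, and α1B used spleen with (-)-phenylephrine. pA2 values are means ± SEM over three antagonist concentrations, each tested at least four times. Where the Schild slope differed from unity, pKB was calculated by van Rossum at the lowest antagonist concentration giving log(CR−1) ≥0.5.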

In experiment [5] the test system is PC-3. The experiment can be described thus: Cytotoxicity against human PC3 cells after 72 hrs by CellTitter-Glo luminescent cell viability assay. The following applies: PC-3, 72 h. It is filed as functional, cell-based.
The subject of experiment [6] is PC-3. As to the kind of experiment: Induction of apoptosis in human PC3 cells assessed as caspase 3/7 activation after 24 hrs by Caspase-Glo 3/7 assay. Type of experiment: functional, cell-based. The following applies: PC-3, 24 h.

Take `COc1cc2nc(N(C)CCCCCCN(C)C(=O)C3COc4ccccc4O3)nc(N)c2cc1OC` (centres undefined): the Ki is 1.86 nM in experiment [1], 0.933 nM in experiment [2] and 1.58 nM in experiment [3]. In addition, the pKb in experiment [4] was 8.51. Also, the IC50 in experiment [5] came out at 8400 nM. For the same molecule, the EC50 in experiment [6] came out at 10000 nM.
On to `COc1cc2nc(N3CCN(C(=O)C4COc5ccccc5O4)[C@H]4CCCC[C@H]43)nc(N)c2cc1OC` (relative stereo) [CYCLODOXAZOSIN], for which the Ki in experiment [1] was 2.82 nM; in experiment [2] it was 0.417 nM; in experiment [3], 0.17 nM. Also, the pKb in experiment [4] was 7.21. The EC50 in experiment [5] and in experiment [6] was 1860 nM throughout. In addition, the IC50 in experiment [5] turned out to be 850 nM.
Turning to `COc1cc2nc(N3CCN(C(=O)C4COc5ccccc5O4)[C@H]4CCCC[C@@H]43)nc(N)c2cc1OC` (relative stereo), the Ki in experiment [1] was 81.3 nM; in experiment [2], 22.4 nM; in experiment [3], 26.3 nM. Further, the pKb in experiment [4] was 5.88. For the same molecule, in experiment [5], the IC50 is more than 10000 nM. Also, the EC50 in experiment [6] turned out to be 10000 nM.

The term Ki denotes the equilibrium dissociation constant of an inhibitor or competing ligand from its target. A lower Ki goes with higher affinity. Usually pKb stands for the negative decadic logarithm of the Kb, by convention in mol/L. As a reminder, the IC50 is the concentration needed to halve the response being measured. As usually defined, the EC50 is the concentration needed to bring the measured effect to its halfway point.
